RAM inhibit: yeast RAM network inhibition | S. cerevisiae dse1pr::URA3 reporter, 5-FOA growth OD615, 2 d; analog-sensitive cbk1-as2 kinase mutant strain | inhibition, % at 50 µM | 190,000 compounds, 1.8% hits | AID 868;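 active = inhibition above a set limit, 3 SD over mean compound inhibition, cut at about 8.4% in these data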;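 also: 0% = DMSO-only wells with no growth and 100% = 10 µM 1-NA-PP1 full growth; inhibition rescues growth on 5-FOA so higher OD means more RAM inhibition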
ABCG2 block: human ABCG2 inhibition, ABCB1 as counter-screen; IgMXP3 cells, JC-1 efflux, flow cytometry; AID 1325; inhibition, % at 6.6 µM; 190,000 compounds, 0.1% hits;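 active = inhibition above 80%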;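 also: 0% = DMSO and 100% = nicardipine control wells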
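Test system: IgMXP3 (ABCG2) plus far-red-tagged CCRF-Adr (ABCB1) cells / Amount: 3 million cells/mL in well / Reagent: JC-1 transporter substrate / Timing: 10 min compound exposure, 25 °C / Signal: flow cytometry, 530 nm JC-1 signal / Read-out: percent efflux inhibition, scaled nicardipine 100% to DMSO 0% / Benchmarks: nicardipine as high control, DMSO as low control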
L major viab: reduces viability of Leishmania major promastigotes | resazurin fluorescence viability | inhibition, % at 10 µM | 200,000 compounds, 9% hits; in the data active = inhibition above about 50%;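 also: promastigotes grown with compound for 44 hours at 28 °C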
WT yeast gro inh: growth inhibition of WT yeast, mitochondrial fusion screen; 190,000 compounds, 2.1% hits; AID 1362; mitochondrial fusion phenotypic screen, WT strain; inhibition, % at 10 µM; in the data active = inhibition above about 58%; tested in S. cerevisiae
ABCB1 block: inhibitors of human ABCB1 transporter, ABCG2 counter-screen | 190,000 compounds, 0.067% hits | inhibition, % at 6.6 µM | CCRF-Adr cells, JC-1 efflux, flow cytometry | AID 1326; in the data active = inhibition above about 40%;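 also: 0% = vehicle and 100% = reference inhibitor; higher value means more JC-1 retained so stronger ABCB1 efflux block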
Numbers without * were called inactive; . = not tested or not shown. This is a sample that favours compounds with a hit; in the whole collection about 12% have one here.

SMILES	RAM inhibit	ABCG2 block	L major viab	WT yeast gro inh	ABCB1 block
Cc1ccc(C)c2[nH]c(=O)c(CN(Cc3ccco3)C(=S)NCC3CCCO3)cc12 (centres undefined)	2	5	59*	-13	1
OCCNCCCOc1cc(Cl)ccc1Cl	0	2	10	-1	0
COc1cccc2sc(Nc3nc(-c4ccccn4)cs3)nc12	-1	1	100*	63*	0
CCn1c(=N)n(CC(=O)c2cccc([N+](=O)[O-])c2)c2ccccc21	2	-1	16	-6	0
CCN1CCN(C(=S)Nc2cccc(C(F)(F)F)c2)CC1	2	34	60*	-7	3
Cc1cccc(/C=N\NC(=O)c2ccccc2-n2cccc2)c1	0	3	10	-5	1
Nc1cc(S(=O)(=O)Nc2ccccc2Cl)ccc1N1CCOCC1	-1	2	-3	-3	1
CC/C(C)=N/NC(=S)NCc1ccco1	3	5	-2	12	0
COc1cccc(CN(C)c2nc(-c3cccs3)nc3ccccc23)c1	0	11	92*	66*	1
CSc1ccc(CN2CCCC(CO)(Cc3ccccc3)C2)cc1 (centres undefined)	1	-4	64*	22	-2
CC1CCN(C(=O)C2CCC(C)(C(=O)O)C2(C)C)CC1 (centres undefined)	2	3	-4	17	1
O=C(NC1(C(F)(F)F)C(=O)Nc2c1c(=O)[nH]c(=O)n2-c1ccccc1)c1ccncc1 (centres undefined)	.	.	-5	.	.
CC(C)c1ccc(-c2cc(C(=O)N3N=C(C(F)F)CC3(O)C(F)F)c3ccccc3n2)cc1 (centres undefined)	5	4	93*	87*	1
Cn1c(=O)cc(OCC(=O)NCc2cccs2)c2ccccc21	2	8	4	1	0
CN(CCC#N)CC(=O)Nc1ccc(S(N)(=O)=O)cc1	0	0	-3	-3	0
COc1ccccc1OCCCC(=O)Nc1ccc([N+](=O)[O-])cc1Br	4	41	-6	-2	2
COc1ccc(CN2CCOCC2)cc1Br	3	1	-3	5	0
CCCc1cc(C(=O)Cc2ccc(F)cc2)c(O)cc1O	-2	5	-2	82*	1
O=C(Nc1nc(-c2cccs2)c(-c2cccs2)s1)C1CCCC1	6	0	23	72*	0
C=CCOc1ccccc1CNc1ccccc1C	0	24	-1	-13	8
CCOC(=O)C(=O)Nc1ccc(OCc2ccccc2)cc1	0	3	-9	5	0
Cn1nc(C(=O)Nc2c(-c3ccccc3)nc3sccn23)c2ccccc2c1=O	9.2*	5	0	1	2
Cc1ccc(-n2nnnc2C(Cl)(Cl)c2nnnn2-c2ccc(C)cc2)cc1	2	-14	9	95*	-3
O=C(CN(C(=O)c1ccccc1Cl)C1CCCCC1)Nc1ccc(Cl)c([N+](=O)[O-])c1	4	22	80*	16	4
Cc1ccccc1OCc1nc(-c2ccc(NC(=O)c3ccco3)cc2)no1	3	-4	3	35	0
SMILES	RAM inhibit	ABCG2 block	L major viab	WT yeast gro inh	ABCB1 block
COc1ccc(C(=O)CSc2nnc(CN3CCCCC3)n2-c2ccc(F)cc2)cc1OC	2	8	90*	9	1
CCN(CC)C(=O)CSc1nnc(COc2ccccc2)n1N	0	3	-5	-1	0
CN(C)CCN1CCc2ccccc21	4	12	78*	-13	0
COc1ccc(C(=O)N2CCN(C3CCN(Cc4ccccc4)CC3)CC2)cc1OC	2	8	15	16	2
C1CCN=C(Nc2nc3c(s2)CCCC3)CC1	0	3	4	62*	0
C=COCCNC(=S)N1CCOCCOCCN(C(=S)NCCOC=C)CCOCC1	1	1	0	-13	0
O=C(Cn1ccc2ccccc2c1=O)NCCC(=O)N1CCN(c2cccc(Cl)c2)CC1	9.7*	-1	-6	10	0
OCCCNCc1ccc(-c2ccccc2)cc1	1	0	92*	-10	0
CC1CCCN(CCOc2ccc3ccccc3c2Br)C1 (centres undefined)	-1	-1	88*	59	1
CCCCCCCn1ccc(=N)cc1	0	0	38	17	0
Cc1ccc(-n2cccn2)c(CN2CCC(CO)(CCc3ccccc3)CC2)c1	0	4	4	-1	2
CN1CCN(c2nc(-c3ccc(Cl)s3)cs2)CC1	2	30	85*	12	-2
